From ChEMBL document CHEMBL5724801, “EUbOPEN Chemogenomics Library - Multiplex” (2024)
Values joined by “and” are separate entries in the source; they are usually repeats but may differ in a detail not shown here. Equal values may be shown once.

Test system: HEK-293T
Assay: Multiplex assay against HEK293T
Format: toxicity, cell-based
Settings: human
Method in brief: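 Imaging took place on a CQ1 microscope at 37°C and 5% CO2 once compound had been added to live cells stained at seeding with Hoechst33342, BioTracker Green Microtubule Cytoskeleton Dye, MitoTracker Red and Annexin V Alexa Fluor 680. CellPathfinder machine-learning gating classed cells as Hoechst high-intensity objects or normal cells, classed normal cells as having healthy, pyknosed or fragmented nuclei, and classed pyknosed cells as mitotic or apoptotic. Tubulin, mitochondrial-mass and membrane-permeability phenotypes are per cents of the healthy-nucleus cells.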

[1] = 12 h, 1 µM, compound concentration 1 uM
[2] = 12 h, 10 µM, compound concentration 10 uM
[3] = 24 h, 1 µM, compound concentration 1 uM
[4] = 24 h, 10 µM, compound concentration 10 uM
[5] = 48 h, 1 µM, compound concentration 1 uM
[6] = 48 h, 10 µM, compound concentration 10 uM

CC(C)(C)c1ccc(CSc2cnn(C(C)(C)C)c(=O)c2Cl)cc1 [PYRIDABEN]
Population Apoptotic (%) [1]: 51% and 28%
Population Fragmented Nuclei (%) [1]: 7% and 6%
Population Healthy Nuclei (%) [1]: 78% and 83%
Population Hoechst High Intensity Objects (%) [1]: 12% and 8%
Population Membrane Permeable-Phenotype (%) [1]: 0%
Population Mitochondria Different-Phenotype (%) [1]: 51% and 63%
Population Mitotic Cells (%) [1]: 48% and 71%
Population Normal (%) [1]: 87% and 91%
Population Pyknosed Nuclei (%) [1]: 14% and 10%
Population Tubulin-Different-Phenotype (%) [1]: 34% and 30%
Total Cell Count [1]: 299 and 306
Population Apoptotic (%) [2]: 56% and 62%
Population Fragmented Nuclei (%) [2]: 6% and 8%
Population Healthy Nuclei (%) [2]: 77% and 74%
Population Hoechst High Intensity Objects (%) [2]: 11% and 17%
Population Membrane Permeable-Phenotype (%) [2]: 0%
Population Mitochondria Different-Phenotype (%) [2]: 75% and 81%
Population Mitotic Cells (%) [2]: 44% and 37%
Population Normal (%) [2]: 88% and 82%
Population Pyknosed Nuclei (%) [2]: 15% and 16%
Population Tubulin-Different-Phenotype (%) [2]: 55% and 38%
Total Cell Count [2]: 359 and 236
Population Apoptotic (%) [3]: 33% and 35%
Population Fragmented Nuclei (%) [3]: 7%
Population Healthy Nuclei (%) [3]: 80% and 83%
Population Hoechst High Intensity Objects (%) [3]: 9% and 8%
Population Membrane Permeable-Phenotype (%) [3]: 0%
Population Mitochondria Different-Phenotype (%) [3]: 37% and 43%
Population Mitotic Cells (%) [3]: 66% and 64%
Population Normal (%) [3]: 90% and 91%
Population Pyknosed Nuclei (%) [3]: 11% and 8%
Population Tubulin-Different-Phenotype (%) [3]: 27% and 22%
Total Cell Count [3]: 373 and 370
Population Apoptotic (%) [4]: 44% and 46%
Population Fragmented Nuclei (%) [4]: 7% and 8%
Population Healthy Nuclei (%) [4]: 79% and 70%
Population Hoechst High Intensity Objects (%) [4]: 10% and 23%
Population Membrane Permeable-Phenotype (%) [4]: 0%
Population Mitochondria Different-Phenotype (%) [4]: 68% and 65%
Population Mitotic Cells (%) [4]: 55% and 53%
Population Normal (%) [4]: 89% and 76%
Population Pyknosed Nuclei (%) [4]: 12% and 21%
Population Tubulin-Different-Phenotype (%) [4]: 52% and 25%
Total Cell Count [4]: 386 and 252
Population Apoptotic (%) [5]: 19% and 30%
Population Fragmented Nuclei (%) [5]: 11% and 9%
Population Healthy Nuclei (%) [5]: 80% and 84%
Population Hoechst High Intensity Objects (%) [5]: 5% and 4%
Population Membrane Permeable-Phenotype (%) [5]: 0%
Population Mitochondria Different-Phenotype (%) [5]: 25% and 21%
Population Mitotic Cells (%) [5]: 80% and 69%
Population Normal (%) [5]: 94% and 95%
Population Pyknosed Nuclei (%) [5]: 7% and 6%
Population Tubulin-Different-Phenotype (%) [5]: 14% and 13%
Total Cell Count [5]: 585 and 522
Population Apoptotic (%) [6]: 48% and 64%
Population Fragmented Nuclei (%) [6]: 8% and 13%
Population Healthy Nuclei (%) [6]: 79% and 71%
Population Hoechst High Intensity Objects (%) [6]: 11% and 14%
Population Membrane Permeable-Phenotype (%) [6]: 0%
Population Mitochondria Different-Phenotype (%) [6]: 59% and 48%
Population Mitotic Cells (%) [6]: 51% and 35%
Population Normal (%) [6]: 88% and 85%
Population Pyknosed Nuclei (%) [6]: 12% and 14%
Population Tubulin-Different-Phenotype (%) [6]: 43% and 28%
Total Cell Count [6]: 424 and 290

CC[C@H]1OC(=O)[C@H](C)[C@@H](O[C@H]2C[C@@](C)(OC)[C@@H](O)[C@H](C)O2)[C@H](C)[C@@H](O[C@@H]2O[C@H](C)C[C@H](N(C)C)[C@H]2O)[C@@]2(C)CC(C)=C(O2)[C@H](C)[C@@H](O)[C@]1(C)O
Population Apoptotic (%) [1]: 35% and 45%
Population Fragmented Nuclei (%) [1]: 8% and 3%
Population Healthy Nuclei (%) [1]: 74% and 84%
Population Hoechst High Intensity Objects (%) [1]: 6% and 7%
Population Membrane Permeable-Phenotype (%) [1]: 0%
Population Mitochondria Different-Phenotype (%) [1]: 56% and 72%
Population Mitotic Cells (%) [1]: 64% and 54%
Population Normal (%) [1]: 93% and 92%
Population Pyknosed Nuclei (%) [1]: 17% and 11%
Population Tubulin-Different-Phenotype (%) [1]: 41% and 27%
Total Cell Count [1]: 367 and 300
Population Apoptotic (%) [2]: 55% and 56%
Population Fragmented Nuclei (%) [2]: 8% and 11%
Population Healthy Nuclei (%) [2]: 71% and 72%
Population Hoechst High Intensity Objects (%) [2]: 13% and 10%
Population Membrane Permeable-Phenotype (%) [2]: 0%
Population Mitochondria Different-Phenotype (%) [2]: 87% and 91%
Population Mitotic Cells (%) [2]: 44% and 43%
Population Normal (%) [2]: 86% and 89%
Population Pyknosed Nuclei (%) [2]: 19% and 16%
Population Tubulin-Different-Phenotype (%) [2]: 76% and 77%
Total Cell Count [2]: 383 and 217
Population Apoptotic (%) [3]: 20% and 35%
Population Fragmented Nuclei (%) [3]: 8%
Population Healthy Nuclei (%) [3]: 78%
Population Hoechst High Intensity Objects (%) [3]: 3% and 6%
Population Membrane Permeable-Phenotype (%) [3]: 0%
Population Mitochondria Different-Phenotype (%) [3]: 35% and 49%
Population Mitotic Cells (%) [3]: 79% and 64%
Population Normal (%) [3]: 96% and 93%
Population Pyknosed Nuclei (%) [3]: 13% and 12%
Population Tubulin-Different-Phenotype (%) [3]: 24% and 22%
Total Cell Count [3]: 493 and 371
Population Apoptotic (%) [4]: 42% and 70%
Population Fragmented Nuclei (%) [4]: 9% and 10%
Population Healthy Nuclei (%) [4]: 75% and 71%
Population Hoechst High Intensity Objects (%) [4]: 11% and 10%
Population Membrane Permeable-Phenotype (%) [4]: 0%
Population Mitochondria Different-Phenotype (%) [4]: 74% and 87%
Population Mitotic Cells (%) [4]: 57% and 29%
Population Normal (%) [4]: 88% and 89%
Population Pyknosed Nuclei (%) [4]: 15% and 18%
Population Tubulin-Different-Phenotype (%) [4]: 75% and 80%
Total Cell Count [4]: 499 and 254
Population Apoptotic (%) [5]: 30% and 21%
Population Fragmented Nuclei (%) [5]: 12%
Population Healthy Nuclei (%) [5]: 76% and 78%
Population Hoechst High Intensity Objects (%) [5]: 8% and 6%
Population Membrane Permeable-Phenotype (%) [5]: 0%
Population Mitochondria Different-Phenotype (%) [5]: 28% and 34%
Population Mitotic Cells (%) [5]: 69% and 78%
Population Normal (%) [5]: 91% and 93%
Population Pyknosed Nuclei (%) [5]: 11% and 9%
Population Tubulin-Different-Phenotype (%) [5]: 21% and 20%
Total Cell Count [5]: 718 and 584
Population Apoptotic (%) [6]: 50% and 53%
Population Fragmented Nuclei (%) [6]: 12%
Population Healthy Nuclei (%) [6]: 74% and 75%
Population Hoechst High Intensity Objects (%) [6]: 10% and 12%
Population Membrane Permeable-Phenotype (%) [6]: 1% and 0%
Population Mitochondria Different-Phenotype (%) [6]: 61% and 84%
Population Mitotic Cells (%) [6]: 50% and 46%
Population Normal (%) [6]: 89% and 87%
Population Pyknosed Nuclei (%) [6]: 12% and 11%
Population Tubulin-Different-Phenotype (%) [6]: 56% and 73%
Total Cell Count [6]: 671 and 300
